Measurements reported in ChEMBL document CHEMBL1148583, “Substituted 2-thioxoimidazolidin-4-ones and imidazolidine-2,4-diones as fatty acid amide hydrolase inhibitors templates” (J Med Chem, 2006).

Experiments:
[1] = target: Cannabinoid receptor 1 (Homo sapiens) (UniProt P21554); assay: Displacement of [3H]SR141716A from human CB1 expressed in CHO cells at 10 uM; assay type: cell-based
How it was run: (§1)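 Membranes from CHO cells expressing hCB1 or hCB2 (40 µg per tube). Radioligand was 1 nM [3H]-SR141716A for CB1 or 1 nM [3H]-CP-55,940 for CB2. Competitor at 10 µM; nonspecific binding defined with 10 µM HU-210. Incubation 1 h at 30 °C in 50 mM Tris-HCl, 3 mM MgCl2, 1 mM EDTA, 0.5% BSA, pH 7.4. Filtered on PEI-treated GF/B and counted. Result is % displacement, ≥3 runs in duplicate, mean ± SEM.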

[2] = target: Cannabinoid receptor 2 (Homo sapiens) (UniProt P34972); assay: Displacement of [3H]CP-55940 from human CB2 expressed in CHO cells at 10 uM; assay type: cell-based; how it was run: as §1
Cannabinoid receptor 2 (Homo sapiens), sequence (P34972 whole entry): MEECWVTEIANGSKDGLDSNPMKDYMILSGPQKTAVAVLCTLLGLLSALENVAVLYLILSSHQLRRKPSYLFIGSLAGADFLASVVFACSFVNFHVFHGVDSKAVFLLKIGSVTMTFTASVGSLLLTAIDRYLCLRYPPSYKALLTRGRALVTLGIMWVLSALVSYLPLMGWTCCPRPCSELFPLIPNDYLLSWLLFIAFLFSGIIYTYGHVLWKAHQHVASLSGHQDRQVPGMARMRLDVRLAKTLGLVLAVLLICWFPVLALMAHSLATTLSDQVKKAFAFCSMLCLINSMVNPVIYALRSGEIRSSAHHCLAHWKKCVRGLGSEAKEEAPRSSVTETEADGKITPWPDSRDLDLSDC

[3] = target: T1, Fatty-acid amide hydrolase 1 (Rattus norvegicus, UniProt P97612); assay: Inhibitory activity against FAAH in Wistar rat brain homogenate at pH 9.0; assay type: tissue-based
T1 sequence (P97612 whole entry): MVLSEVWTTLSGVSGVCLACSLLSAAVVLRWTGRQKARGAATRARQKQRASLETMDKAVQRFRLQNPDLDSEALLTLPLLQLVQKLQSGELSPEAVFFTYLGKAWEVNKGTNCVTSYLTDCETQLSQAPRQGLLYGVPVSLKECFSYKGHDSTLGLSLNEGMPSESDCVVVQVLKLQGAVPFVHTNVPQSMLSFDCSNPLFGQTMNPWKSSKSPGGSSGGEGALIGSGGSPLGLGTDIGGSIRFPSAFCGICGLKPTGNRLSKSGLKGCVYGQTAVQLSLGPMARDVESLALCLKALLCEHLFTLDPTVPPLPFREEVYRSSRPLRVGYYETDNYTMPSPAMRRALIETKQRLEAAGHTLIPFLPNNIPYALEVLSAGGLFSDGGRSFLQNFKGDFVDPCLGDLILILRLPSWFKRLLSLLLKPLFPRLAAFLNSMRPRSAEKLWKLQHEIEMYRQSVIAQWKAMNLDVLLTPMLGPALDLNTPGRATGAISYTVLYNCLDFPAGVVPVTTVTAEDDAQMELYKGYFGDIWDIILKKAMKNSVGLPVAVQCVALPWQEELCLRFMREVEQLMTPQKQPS
How it was run: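 Enzyme from male Wistar rat (250-300 g) brain membranes, washed by 36 000g spins and kept at -80 °C. Anandamide hydrolysis at pH 9.0 in 10 mM Tris-HCl, 1 mM EDTA, 0.1% BSA, 37 °C for 10 min. Stopped with cold chloroform/methanol, then the methanol/buffer phase was counted for radioactivity. Inhibition curves run ≥3 times in duplicate; IC50 by nonlinear regression, given as pI50 ± SEM.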

[4] = target: T2, Fatty-acid amide hydrolase 1 (Rattus norvegicus) (UniProt P97612); assay: Inhibitory activity against FAAH in rat brain homogenate at 100 uM; assay type: tissue-based; details: wistar
T2 sequence (whole entry): T1 sequence (P97612 whole entry)
How it was run: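 Rat brain membrane homogenate hydrolysing anandamide in 10 mM Tris-HCl, 1 mM EDTA, 0.1% BSA, pH 7.6, at 37 °C for 10 min. Reaction quenched with cold chloroform/methanol; radioactivity counted in the aqueous methanol phase. Compound tested at 100 µM; percent inhibition of FAAH activity reported.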

Cannabinoid receptor 1 (Homo sapiens), sequence (P21554 whole entry): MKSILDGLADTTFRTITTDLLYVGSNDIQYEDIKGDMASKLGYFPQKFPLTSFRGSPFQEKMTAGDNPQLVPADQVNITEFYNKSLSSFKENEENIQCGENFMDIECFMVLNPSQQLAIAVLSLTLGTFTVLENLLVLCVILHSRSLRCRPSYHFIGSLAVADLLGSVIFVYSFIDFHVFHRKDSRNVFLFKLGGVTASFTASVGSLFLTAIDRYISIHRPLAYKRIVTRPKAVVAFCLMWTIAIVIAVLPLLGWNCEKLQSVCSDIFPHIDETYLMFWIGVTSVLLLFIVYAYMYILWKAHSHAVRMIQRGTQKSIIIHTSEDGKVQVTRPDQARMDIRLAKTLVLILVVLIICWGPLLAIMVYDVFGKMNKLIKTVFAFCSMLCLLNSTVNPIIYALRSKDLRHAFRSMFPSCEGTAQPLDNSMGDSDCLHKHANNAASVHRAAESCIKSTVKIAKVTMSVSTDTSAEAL

Activity [1] | Activity [2] | IC50 [3] | Inhibition [4] | Compound
28.8% | < 20% |  |  | CCCCCCCN1C(=O)C(c2ccccc2)(c2ccccc2)NC1=S
29.9% | < 20% | 10 µM |  | CCCCCCN1C(=O)NC(c2ccccc2)(c2ccccc2)C1=O
39.5% | < 20% |  |  | CCCCCCCCN1C(=O)NC(c2ccc(Cl)cc2)(c2ccc(Cl)cc2)C1=O
38.8% | < 20% |  |  | CCCCCCCCN1C(=O)C(c2ccccc2)(c2ccccc2)NC1=S
67.8% | < 20% |  |  | CCCCCCCN1C(=O)C(c2ccc(Cl)cc2)(c2ccc(Cl)cc2)NC1=S
24.5% | < 20% |  |  | CCCCCCCCN1C(=O)NC(c2ccc(C)cc2)(c2ccc(C)cc2)C1=O
44.8% | < 20% |  |  | CCCCCCCN1C(=O)NC(c2ccc(Br)cc2)(c2ccc(Br)cc2)C1=O
73.8% | < 20% |  |  | CCCCN1C(=O)C(c2ccc(Br)cc2)(c2ccc(Br)cc2)NC1=S
21.9% | < 20% |  |  | CCCCCCN1C(=O)C(c2ccccc2)(c2ccccc2)NC1=S
45.1% | 21.1% |  |  | CCCCCCCCN1C(=O)NC(c2ccc(Br)cc2)(c2ccc(Br)cc2)C1=O
34.2% | < 20% |  |  | CCCCCCCN1C(=O)C(c2ccc(Br)cc2)(c2ccc(Br)cc2)NC1=S
23.4% | < 20% |  |  | CCCCCCCCN1C(=O)C(c2ccc(Br)cc2)(c2ccc(Br)cc2)NC1=S
25.1% | < 20% |  |  | CCCCCCCCN1C(=O)NC(c2ccccc2)(c2ccccc2)C1=O
< 20% | < 20% |  |  | CCCCCCCCCCN1C(=O)NC(c2ccccc2)(c2ccccc2)C1=O
69.2% | 23.1% |  |  | CCCCN1C(=O)NC(c2ccc(Br)cc2)(c2ccc(Br)cc2)C1=O
< 10% | < 10% |  |  | CCCCCCCCCCCCCCCCN1C(=O)C(c2ccccc2)(c2ccccc2)NC1=S
< 20% | < 20% |  |  | CCCCN1C(=O)NC(c2ccccc2)(c2ccccc2)C1=O
< 10% | < 20% | 0.891 µM |  | CCCCCCCCCCCCCCN1C(=O)C(c2ccccc2)(c2ccccc2)NC1=S
< 20% | < 20% |  |  | CCCCCCCCCCCCCCN1C(=O)NC(c2ccccc2)(c2ccccc2)C1=O
42.7% | < 20% |  |  | CCCCCCCN1C(=O)NC(c2ccc(Cl)cc2)(c2ccc(Cl)cc2)C1=O
40.1% | < 20% |  |  | CCCCCCCCN1C(=O)NC(c2ccc(F)cc2)(c2ccc(F)cc2)C1=O
27.6% | < 20% |  |  | CCCCCN1C(=O)C(c2ccccc2)(c2ccccc2)NC1=S
< 10% | < 20% | 1.35 µM |  | CCCCCCCCCCN1C(=O)C(c2ccccc2)(c2ccccc2)NC1=S
36.6% | < 10% |  |  | CCCCCCCCN1C(=O)C(c2ccc(Cl)cc2)(c2ccc(Cl)cc2)NC1=S
31.2% | < 20% |  |  | CCCCCCCCN1C(=O)NC(c2ccc(OC)cc2)(c2ccc(OC)cc2)C1=O
21.3% | < 20% |  |  | CCCCCN1C(=O)NC(c2ccccc2)(c2ccccc2)C1=O
72.7% | < 20% |  |  | CCCCN1C(=O)C(c2ccc(Cl)cc2)(c2ccc(Cl)cc2)NC1=S
23.4% | < 20% | 8.32 µM |  | CCCCCCCN1C(=O)NC(c2ccccc2)(c2ccccc2)C1=O
51.2% | < 20% |  |  | CCCCN1C(=O)NC(c2ccc(Cl)cc2)(c2ccc(Cl)cc2)C1=O

The remaining lines, values behind:

Compound | Activity [1] | Activity [2] | IC50 [3] | Inhibition [4]
O=C1NC(=S)N(c2ccccc2)C1c1ccccc1 (centres undefined) | < 20% | < 20% |  | 
CCCCCCCN1C(=O)C(c2ccccc2)N(c2ccccc2)C1=O (centres undefined) | 45.6% | < 20% |  | 
CCN1C(=O)NC(c2ccccc2)(c2ccccc2)C1=O | < 20% | < 20% |  | 
CCCCN1C(=O)C(c2ccccc2)(c2ccccc2)NC1=S | 42.8% | < 10% |  | 
COCCCN1C(=O)C(c2ccccc2)(c2ccccc2)NC1=S | 29.4% | < 20% |  | 
CCCCCCCN1C(=O)C(c2ccccc2)NC1=S (centres undefined) | < 20% | < 20% |  | 
CCCCCCCN1C(=O)CNC1=O | < 20% | < 20% |  | 
O=C1NC(c2ccccc2)C(=O)N1c1ccccc1 (centres undefined) | < 20% | < 20% |  | 
O=C1C(c2ccccc2)NC(=S)N1c1ccccc1 (centres undefined) | < 20% | < 20% |  | 
O=C1NC(c2ccccc2)(c2ccccc2)C(=O)N1Cc1ccccc1 | 33.7% | < 20% |  | 
CCCCCCCN1C(=O)C(c2ccccc2)(c2ccccc2)N(CCCCCCC)C1=S | < 20% | < 20% |  | 
O=C1NC(=S)NC1(c1ccccc1)c1ccccc1 | < 15% | < 10% |  | 
O=C1N(Cc2ccccc2)C(=S)NC1(c1ccccc1)c1ccccc1 | 44.7% | < 20% |  | 
O=C1N(CCCO)C(=S)NC1(c1ccccc1)c1ccccc1 | 20.8% | < 20% |  | 
O=C1NC(=O)N(c2ccccc2)C1c1ccccc1 (centres undefined) | < 20% | < 20% |  | 
CC(C)CN1C(=O)C(c2ccccc2)(c2ccccc2)NC1=S | 34.6% | < 10% |  | 
O=C1NC(c2ccc(Cl)cc2)(c2ccc(Cl)cc2)C(=O)N1Cc1ccccc1 | 72.2% | < 20% |  | 
CCCCCCCCCCCCCCCCCCN1C(=O)C(c2ccccc2)(c2ccccc2)NC1=S | < 10% | < 10% |  | 
O=C1N(CCc2ccccc2)C(=S)NC1(c1ccccc1)c1ccccc1 | 29.3% | < 20% |  | 
O=C1N(Cc2ccccc2)C(=S)NC1(c1ccc(Cl)cc1)c1ccc(Cl)cc1 | 74.2% | < 15% |  | 
O=C1NC(=O)C(c2ccccc2)(c2ccccc2)N1 | < 20% | < 20% |  | 
CCCCCCCC/C=C\CCCCCCCCN1C(=O)C(c2ccccc2)(c2ccccc2)NC1=S | < 10% | < 10% |  | 
O=C1CNC(=O)N1c1ccccc1 | < 20% | < 20% |  | 23%
CCCCN1C(=O)CNC1=S | < 20% | < 20% |  | < 10%
CCN1C(=O)C(c2ccccc2)(c2ccccc2)NC1=S | 40% | < 10% |  | 
O=C1N(c2ccccc2)C(=S)NC1(c1ccccc1)c1ccccc1 | 32.6% | < 20% |  | 
O=C1NC(c2ccccc2)(c2ccccc2)C(=O)N1CCc1ccccc1 | < 20% | < 20% |  | 
CCCCN1C(=O)CNC1=O | < 20% | < 20% |  | < 10%
O=C1CNC(=S)N1c1ccccc1 | < 20% | < 20% |  | 25%
